The nature of assay [1]: nonspecific flux increase, KCNQ1-free cells – parental CHO cells, counter-screen for KCNQ1 potentiator project (AID 493006;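 active = duplicate-averaged activation above buffer control mean plus 5 SD of those controls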;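 as to activation: fluorescence ratio of max minus min over baseline after K+ and Tl+ depolarization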). The following applies: parental CHO-K1 cells, FluxOR thallium flux, at 10 µM; stronger effect = higher value. The method in brief:
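Material: untransfected host CHO-K1 cells with FluxOR thallium dye. Timing: overnight 37 °C plating, 90 min RT dye, 20 min compound. Detection: kinetic FluxOR fluorescence, 10 s baseline, 110 s after stimulus. Read-out basis: max-minus-min fluorescence over baseline, percent of buffer-to-R-L3 span. Replicates: duplicate wells per compound, percent values averaged.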

For assay [2], the target named is Potassium voltage-gated channel subfamily KQT member 1 (Homo sapiens) (UniProt P51787). Put plainly: enhancement of KCNQ1 channel thallium flux – FluxOR thallium flux, CHO cells, duplicates, confirmation (AID 493007;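 active = potentiation averaged over duplicate wells exceeding buffer-only control mean by more than 3 SD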;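 as to outcome: cells depolarized by a potassium plus thallium sulfate stimulus after compound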). The following applies: KCNQ1 cell line, FluxOR thallium flux fluorescence, at 10 µM; stronger effect = higher value, % of reference activator effect, buffer zero. Summed up:
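Test system – KCNQ1-expressing CHO cell line · Incubation – FluxOR dye loading 90 min, compound exposure 20 min, room temperature · Detection – FluxOR Tl+ flux fluorescence, 10 s baseline plus 110 s recording · Controls – buffer-only wells as 0% and R-L3 activator as 100%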

The target in assay [3] is Potassium voltage-gated channel subfamily KQT member 2 (Rattus norvegicus) (UniProt O88943). As to the kind of experiment: KCNQ2 thallium flux enhancement – KCNQ2-CHO-K1 cells, selectivity assay for KCNQ1 potentiator project (AID 493009).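 Also: assay conditions were tuned for KCNQ1 rather than KCNQ2 modulators; signal is max minus min fluorescence divided by baseline after thallium stimulus.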 To be noted: FluxOR thallium flux fluorescence, at 10 µM; stronger effect = higher value, scaled: buffer 0, activator control 100.
Chain of Potassium voltage-gated channel subfamily KQT member 2 (Rattus norvegicus) (O88943 whole entry, looked up): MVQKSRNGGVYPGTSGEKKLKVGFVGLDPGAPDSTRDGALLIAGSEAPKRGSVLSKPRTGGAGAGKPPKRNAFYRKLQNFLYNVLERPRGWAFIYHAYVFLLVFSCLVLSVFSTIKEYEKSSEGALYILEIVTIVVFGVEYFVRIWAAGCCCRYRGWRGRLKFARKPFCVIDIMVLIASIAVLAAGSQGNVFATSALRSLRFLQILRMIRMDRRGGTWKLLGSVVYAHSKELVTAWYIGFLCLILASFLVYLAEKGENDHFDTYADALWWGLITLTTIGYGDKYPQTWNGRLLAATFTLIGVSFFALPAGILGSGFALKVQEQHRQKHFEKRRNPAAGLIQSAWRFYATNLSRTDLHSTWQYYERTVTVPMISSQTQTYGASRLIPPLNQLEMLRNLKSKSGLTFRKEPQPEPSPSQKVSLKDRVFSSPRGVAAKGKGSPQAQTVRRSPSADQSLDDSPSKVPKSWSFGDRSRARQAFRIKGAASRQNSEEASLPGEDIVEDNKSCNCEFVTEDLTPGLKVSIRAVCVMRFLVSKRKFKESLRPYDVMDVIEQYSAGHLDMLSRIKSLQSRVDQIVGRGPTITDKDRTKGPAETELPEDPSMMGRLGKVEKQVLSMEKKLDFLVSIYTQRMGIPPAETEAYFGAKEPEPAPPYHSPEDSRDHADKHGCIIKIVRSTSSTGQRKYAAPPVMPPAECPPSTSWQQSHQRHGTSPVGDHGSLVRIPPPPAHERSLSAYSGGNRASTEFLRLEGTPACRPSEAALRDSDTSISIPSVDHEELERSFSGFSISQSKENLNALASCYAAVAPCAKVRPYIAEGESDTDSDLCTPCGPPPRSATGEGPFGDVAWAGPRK
Assay [4] concerns the target Potassium voltage-gated channel subfamily KQT member 1 (Homo sapiens) (UniProt P51787). Put plainly: KCNQ1 activators by electrophysiology – IonWorks patch clamp, KCNQ1-CHO cells, orthogonal assay for KCNQ1 potentiator project, confirmation (AID 493184;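 active = current rise at least 3 SD above the untreated control mean in each of two repeat wells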;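 as to current potentiation: percent change of the same well's current before compound addition so 0% = no change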). The following applies: automated patch clamp current, at 10 µM; stronger effect = higher value. Summed up: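 Read-out: Percent current increase versus pre-compound level | Assay system: CHO cells carrying KCNQ1 | Measured by: Automated perforated-patch electrophysiology | Medium: External bath solution at pH 7.4 | Dosing: One dose, 10 µM final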
For orientation: In patch-clamp work, channel activity is measured electrically.

Calls of active or inactive are those of the source.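 The calls were made as follows, unless noted: active = mean duplicate potentiation above the buffer control mean plus 5 SD of buffer wells; inactive = the rest.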

Chain of Potassium voltage-gated channel subfamily KQT member 1 (Homo sapiens) (P51787 whole entry, looked up): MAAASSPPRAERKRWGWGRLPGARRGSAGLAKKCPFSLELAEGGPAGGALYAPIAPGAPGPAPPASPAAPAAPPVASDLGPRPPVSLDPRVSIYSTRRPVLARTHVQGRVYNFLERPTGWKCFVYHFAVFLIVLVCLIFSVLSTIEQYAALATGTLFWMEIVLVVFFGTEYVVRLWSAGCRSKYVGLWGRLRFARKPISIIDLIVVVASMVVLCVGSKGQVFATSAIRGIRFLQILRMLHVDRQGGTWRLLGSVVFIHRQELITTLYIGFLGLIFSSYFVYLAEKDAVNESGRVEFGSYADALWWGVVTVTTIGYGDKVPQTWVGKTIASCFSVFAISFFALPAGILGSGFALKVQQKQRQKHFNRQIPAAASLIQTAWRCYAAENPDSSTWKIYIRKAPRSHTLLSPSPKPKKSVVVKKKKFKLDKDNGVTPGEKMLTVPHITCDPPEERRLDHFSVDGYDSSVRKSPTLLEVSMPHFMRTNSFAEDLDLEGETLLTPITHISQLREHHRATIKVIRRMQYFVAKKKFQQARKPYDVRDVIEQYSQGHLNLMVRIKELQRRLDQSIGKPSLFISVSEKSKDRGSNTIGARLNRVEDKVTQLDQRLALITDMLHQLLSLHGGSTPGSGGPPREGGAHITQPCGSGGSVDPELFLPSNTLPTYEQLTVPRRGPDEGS

Consider `Cc1ccc(C)c(NC(=S)N/N=C2/CCCCc3ccccc32)c1`, for which, in assay [1], the activation is 140% (active). In addition, the potentiation in assay [2] is 37% (active); in assay [3], 164% (active). Also, the result in assay [4] was inactive.
With `Clc1ccc(C(c2ccccc2)N2CCNCC2)cc1` (stereo not given), the outcome in assay [1], in assay [2], in assay [3] and in assay [4] was inactive.
Regarding `c1ccc(-n2cnc3cc(NCc4cccs4)ccc32)cc1`, the outcome in assay [1], in assay [2], in assay [3] and in assay [4] was inactive.
In the case of `CN(C(=O)c1cc(COc2c(F)cccc2F)on1)C1CCOC1` (stereo not given), the outcome in assay [1], in assay [2], in assay [3] and in assay [4] was inactive.
For `COc1ccc(-n2c(NCCN(C)C)nc3sc4c(c3c2=O)CCCCC4)cc1`, the result in assay [1], in assay [2], in assay [3] and in assay [4] was inactive.
As for `Cc1ccccc1C(=O)Nc1nc(=S)ss1`, the activation in assay [1] was 250% (active). The potentiation in assay [2] was 72% (active); in assay [3], 267% (active). Besides, in assay [4], the result was inactive.
Consider `CCOC(=O)c1c(NC(=S)NC)sc2c1CC(C)(C)SC2`, for which the activation in assay [1] was 498% (active). Besides, the potentiation in assay [2] is 126% (active); in assay [3], 444% (active). Besides, in assay [4], the outcome was inactive.
As for `CCOC(=O)Cn1c(=N)n(CCOc2ccc(Br)cc2)c2ccccc21`, the outcome in assay [1], in assay [2], in assay [3] and in assay [4] was inactive.
In the case of `Cc1nn(C)c(C(=O)NC(=S)Nc2ccccc2Br)c1Cl`, the activation in assay [1] was 232% (active). The potentiation is 96% (active) in assay [2] and 254% (active) in assay [3]. The outcome in assay [4] was inactive.
Consider `COc1ccc(NC(=O)Cc2nnc(SCC(=O)c3ccc(F)cc3)n2C)cc1`, for which the outcome in assay [1], in assay [2], in assay [3] and in assay [4] was inactive.
Turning to `COc1ccc(C2c3ccc4ccccc4c3Oc3ncn(CCCO)c(=N)c32)cc1` (stereo not given), the outcome in assay [1], in assay [2], in assay [3] and in assay [4] was inactive.
As for `O=C(NC(=S)N1CCN(c2c(Cl)cccc2[N+](=O)[O-])CC1)c1cccs1`, in assay [1], the activation was 236% (active). The potentiation in assay [2] was 156% (active); in assay [3], 375% (active). In addition, in assay [4], the outcome was inactive.
For `CCC1(c2ccc(Cl)cc2)NC(=S)N(c2ccc(C)c(C)c2)N1` (stereo not given) the same measures were 706% (active), 188% (active), 550% (active) and “inactive”.
On to `COc1ccc(C(=O)NC(=S)N(Cc2ccccc2)Cc2ccccc2)cc1`, for which the activation in assay [1] is 385% (active). For the same molecule, the potentiation was 168% (active) in assay [2] and 436% (active) in assay [3]. In addition, the result in assay [4] was inactive.
For `O=c1c2ccccc2nc(-c2ccc(Cl)c(Cl)c2)n1O` the same measures were 518% (active), 244% (active), 558% (active) and “inactive”.
Regarding `CC(=O)c1c(O)cc(C)n(-c2ccc(F)cc2)c1=O`, the result in assay [1], in assay [2], in assay [3] and in assay [4] was inactive.
In the case of `COc1ccc(S(=O)(=O)NCCCN2CCOCC2)cc1F`, the outcome in assay [1], in assay [2], in assay [3] and in assay [4] was inactive.
On to `COc1ccc(C2NC(c3ccc(OC)c(OC)c3OC)C(C)C(=O)C2C)c(OC)c1OC` (stereo not given), for which the outcome in assay [1], in assay [2], in assay [3] and in assay [4] was inactive.
In the case of `CCCCCC/C(C)=C1/SC(=S)NC1=O`, the activation in assay [1] was 752% (active). Moreover, the potentiation in assay [2] is 264% (active); in assay [3], 612% (active). Also, in assay [4], the result was inactive.
Regarding `C#CCOCCOCCOCCNc1nc(N2CCN(C(=O)C([C@@H](C)CC)n3cc(C(N)Cc4ccc(O)cc4)nn3)CC2)nc(N2CCN(C(=O)[C@H](CCC(=O)O)n3cc(C(N)CC(C)C)nn3)CC2)n1` (stereo not given in full), the result in assay [1], in assay [2], in assay [3] and in assay [4] was inactive.
In the case of `Cn1c(O)c(N=Nc2nc(-c3ccccc3)cs2)c2ccccc21`, in assay [1], the activation was 510% (active). The potentiation in assay [2] was 385% (active); in assay [3], 677% (active). Moreover, the outcome in assay [4] was inactive.
Consider `Cc1ccc(C(=O)O/N=C(\N)Cc2cccs2)c(Cl)c1`, for which the outcome in assay [1], in assay [2], in assay [3] and in assay [4] was inactive.
Consider `Cc1ccccc1-n1cnnc1SCC(=O)N1CCN(c2ccccc2)CC1`, for which, in assay [1], the activation was 200% (active). Moreover, the potentiation in assay [2] was 49.5% (active); in assay [3], 206% (active). In addition, in assay [4], the result was inactive.
Taken in the same sequence, the figures for `CC(C)C1Cc2c(sc3[nH]c(=S)n(Cc4ccccc4)c(=O)c23)CO1` (stereo not given) were 404% (active), 128% (active), 362% (active) and “inactive”.
For the molecule `O=C(NC(=S)Nc1nc(-c2ccccc2)cs1)c1ccco1`, the result in assay [1], in assay [3] and in assay [4] was inactive. Moreover, in assay [2], the potentiation is 48.5% (active).
With `COC(=O)c1c(NC(=S)Nc2ccccc2Cl)sc(C)c1C`, the result in assay [1], in assay [2], in assay [3] and in assay [4] was inactive.
On to `COc1ccc(OC)c(NC(=O)C(=O)NNC(=O)C23CC4CC(CC(C4)C2)C3)c1`, for which, in assay [1], the activation was 404% (active). The potentiation in assay [2] is 244% (active); in assay [3], 463% (active). For the same molecule, the outcome in assay [4] was inactive.
On to `S=c1nn[nH]n1C12CC3CC(CC(C3)C1)C2`, for which the activation in assay [1] was 206% (active). In addition, the potentiation in assay [2] is 51.5% (active); in assay [3], 210% (active). Further, the outcome in assay [4] was inactive.
For the molecule `COc1ccc(C(=O)O/N=C(\N)c2ccccc2Cl)cc1OC`, the outcome in assay [1], in assay [2], in assay [3] and in assay [4] was inactive.
Take `CCN(CC)CCCNC(=O)c1[nH]c2ccccc2c1Sc1ccc(Cl)cc1`: the result in assay [1] and in assay [3] was inactive. Further, the potentiation in assay [2] is 73% (active). Also, the current potentiation in assay [4] was 29.6% (active).

Values taken from PubChem BioAssay.
